Measured values collected from several papers.
Each line is one published result; the experiments were not run side by side.
Sample: plasma

For CC(C)(Sc1ccncc1-c1ccc(C#N)c2ccccc12)C(=O)O, the half-life was 9.51 h (male human; oral, 40 mg, single dose, fasted, healthy volunteers).
For COc1ccc([C@@H]2CN(C(=O)[C@@H](O)CO)C[C@@]2(C)[C@@H](C)O)cc1OC1CN(c2ccc(C)cn2)C1, the half-life was 12.1 h (human; oral, 40 mg, single dose, healthy volunteers).
COCCOc1cnc2ccn([C@H](C)c3nnc4c(F)cc(-c5cnn(C)c5)cn34)c(=O)c2c1 gave a half-life of 9.1 h (human; oral, 100 mg, multiple doses, once daily, patients).
CC(C)(O)c1ccccc1-c1ccc2[nH]c(/C=C/c3ccc(C(F)(F)F)cc3)nc2c1 gave a half-life of 63 h (male human; oral, 120 mg, single dose, fasted, healthy volunteers).
Cn1cc(-c2ccc(S(=O)(=O)[C@@H]3C[C@@H](C(=O)NC4(C#N)CC4)N(C(=O)C4(C(F)(F)F)CC4)C3)c(C(F)(F)F)c2)cn1 has a half-life of 5.69 h (human; oral, 3 mg, single dose, fasted, healthy volunteers).
c1cnc2ccc(Nc3nc(NC4CC4)c4nc[nH]c4n3)cc2c1 has a half-life of 2 h (human; oral, 50 mg/m², patients).
C[C@@H](Nc1cc(F)cc(F)c1)c1cc(C(=O)N(C)C)cc2c(=O)cc(N3CCOCC3)oc12 gave a half-life of 6.23 h (human; oral, 240 mg, single dose, patients).
For COc1cc(C(=O)NC2CCN(C)CC2)c(F)cc1Nc1ncc(C(F)(F)F)c(Oc2cccc3c2C(=O)N(C)C3)n1, the half-life was 18.9 h (human; oral, 100 mg, multiple doses, once daily, patients).
For CO[C@H]1CC[C@H](N2C(=O)CNc3ncc(-c4ccc(C(C)(C)O)nc4)nc32)CC1, the half-life was 4.86 h (human; oral, 45 mg, patients).
CO[C@@H]1[C@H](OC(=O)N2CC(CCN3CCOCC3)C2)CC[C@]2(CO2)[C@H]1[C@@]1(C)O[C@@H]1CC=C(C)C gave a half-life of 0.47 h (human; subcutaneous, 3.6 mg, single dose, healthy volunteers).
With CC(C)n1cc(C#N)c2cc(-n3cc(C(=O)O)cn3)ccc21 the half-life was 5.1 h (human; oral, 10 mg, single dose, fasted, healthy volunteers).
